NPY-Y2 antag: NPY-Y2 (human) receptor antagonism; NPY-Y2 expressing cells, antagonist mode; inhibition, % at 2.7 µM; 0.99% of 140,000 active;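 also: 0% = vehicle with agonist challenge and 100% = reference antagonist with challenge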
NPY-Y1 PAM-ag: potentiators or agonists of human neuropeptide Y receptor Y1 | activation, % at 3.6 µM | NPY-Y1 expressing cells, potentiator/agonist activation | 0.37% of 220,000 active | P25929; in the data active = activation above about 33%, passing the limit was not always enough;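 also: cells stimulated with NPY at EC10 then isoproterenol at EC100; 0% = low agonist plus stimulus and 100% = saturating agonist plus stimulus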
Target sequence (P25929 whole entry, looked up): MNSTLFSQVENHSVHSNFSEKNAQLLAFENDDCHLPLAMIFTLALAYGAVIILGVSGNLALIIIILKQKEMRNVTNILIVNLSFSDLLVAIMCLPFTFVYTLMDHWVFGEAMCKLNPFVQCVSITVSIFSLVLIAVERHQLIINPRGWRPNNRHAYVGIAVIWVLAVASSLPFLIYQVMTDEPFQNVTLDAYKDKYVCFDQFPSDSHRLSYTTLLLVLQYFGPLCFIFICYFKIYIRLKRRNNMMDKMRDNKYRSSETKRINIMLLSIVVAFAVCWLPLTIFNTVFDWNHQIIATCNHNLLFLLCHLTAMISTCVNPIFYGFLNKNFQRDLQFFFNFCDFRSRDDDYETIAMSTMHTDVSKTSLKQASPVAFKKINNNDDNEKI
NPY Y1 blocker: NPY-Y1 (human) receptor antagonism | P25929 | inhibition, % at 3.6 µM | 1% of 200,000 active | HEK293-CNG Y1 cells, membrane potential fluorescence; NPY at EC95, then isoproterenol;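 active = inhibition above the campaign mean inhibition of all tested compounds plus 3 SD, cut at about 20% in these data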;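 also: 0% = DMSO wells given NPY plus isoproterenol and 100% = isoproterenol alone without NPY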
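Assay system: HEK293 Y1/CNG channel cell line; Doses: single compound dose of 3.6 µM, 0.4% DMSO; Timing: dye 3 h, compound 60 min room temperature, stimulation 45 min; Technique: Membrane-potential fluorescent dye readout; Measure: % inhibition of NPY effect.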
PGE2 EP2 inh: EP2 receptor (human) inhibition | P43116 | C6 glioma cells expressing human EP2, cAMP TR-FRET; cells stimulated with saturating PGE2 | inhibition, % at 25 µM | 0.52% of 260,000 active;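 active = percent inhibition above 40 after rounding to a whole number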;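 also: rat C6 glioma host cells with rolipram phosphodiesterase inhibitor present; the protocol text gives 20 µM as final concentration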
NPY-Y2 PAM-ag: human NPY-Y2 potentiation or agonism, primary screen | P49146 | cells expressing NPY-Y2, potentiator/agonist read-out | activation, % at 3.6 µM | 0.45% of 220,000 active | AID 1359; in the data active = activation above about 27%;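 also: cells stimulated with NPY near EC25 plus isoproterenol at EC100; 0% = vehicle plus submaximal agonist and 100% = vehicle plus saturating agonist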
EP2 mod: EP2 receptor (human) modulation | induction, % at 25 µM | P43116 | AID 940 | 0.83% of 260,000 active | EP2-expressing cells, cAMP HTRF FRET, PGE2 co-stimulation;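 active = compounds whose cAMP rise, as percent of the full-agonist control response, exceeds 60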;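 also: rat C6 glioma line stably carrying human EP2 under a CMV promoter; the protocol text gives 20 µM as final concentration; 100% = response of wells given 1 µM PGE2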
NPY1 antag conf: human NPY-Y1 antagonism, confirmation | shares compounds with NPY Y1 blocker | HEK293-CNG NPY-Y1, membrane potential fluorescence, cAMP; NPY challenge against isoproterenol-raised cAMP | inhibition, % at 3.6 µM | 21% of 1,200 active | AID 1254; in the data active = inhibition above about 20%;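 also: 0% = vehicle with agonist plus stimulus and 100% = stimulus alone without agonist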
NPY2 antag ctr: human NPY-Y2 antagonism in NPY-Y1 counter-screen. inhibition, % at 3.6 µM. 28% of 1,200 active. shares compounds with NPY Y1 blocker. HEK293 NPY-Y2 CNG membrane potential fluorescence; cells given NPY, then isoproterenol;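 also: 0% = DMSO with agonist challenge and 100% = reference antagonist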
* = called active by the depositor; . = no result shown. Hits are enriched below; roughly 2.8% of the tested compounds scored in any of these assays. Rule as the data show it, unless noted: active = inhibition above about 17%; inactive = the rest.

SMILES | NPY-Y2 antag | NPY-Y1 PAM-ag | NPY Y1 blocker | PGE2 EP2 inh | NPY-Y2 PAM-ag | EP2 mod | NPY1 antag conf | NPY2 antag ctr
O=C1c2ccccc2C(=O)c2c1cccc2-n1nnc2ccccc21 | . | -8 | . | 2 | 2 | 19 | . | .
CCCCNC(=S)N(C)/N=C/c1ccc2c(c1)OCO2 | 10 | -21 | 22* | 5 | -17 | 43 | 9 | 11
COCCSc1nnc(NC(=O)c2ccccc2C)s1 | . | . | . | 9 | . | -15 | . | .
Clc1ccc(CN2CCCCCCC2)cc1Cl | 7 | -15 | 22* | 11 | -29 | 50 | 4 | 5
C=CC(=O)NC1(C)CS(=O)(=O)CC1S(=O)(=O)O (stereo not drawn) | . | . | . | 8 | . | -11 | . | .
COC(=O)[C@@]1(Cc2ccc(F)cc2)[C@H]2c3cc(C(=O)N4CCCC4)n(Cc4ccc(C(F)(F)F)nc4)c3C[C@H]2CN1C(=O)c1ccccc1 | 16 | -9 | 28* | 8 | -3 | -4 | 28* | 9
COc1ccc2[nH]c(=O)c(-c3noc(-c4cc(OC)c(OC)c(OC)c4)n3)cc2c1 | . | . | . | 6 | . | 16 | . | .
Cc1ccn2c(Nc3ccccc3)c(-c3ccccn3)nc2c1 | . | 0 | 11 | 4 | -4 | 40 | . | .
Cc1ccccc1OCC(O)Cn1c(=N)n(Cc2ccccc2)c2ccccc21 (stereo not drawn) | . | -3 | . | 8 | -17 | -11 | . | .
Cc1cc(C)nc(SCc2ccc(C(=O)N/N=C/c3ccccc3C(=O)O)cc2)n1 | . | -15 | 30* | 7 | -22 | 10 | 1 | 1
COc1ccsc1C(=O)Nc1ccc(F)cc1F | . | -7 | 4 | 4 | -5 | 28 | . | .
CCN(c1ccccc1)S(=O)(=O)c1cc(NC(=O)Nc2ccccc2C#N)ccc1Cl | 5 | -7 | -1 | 7 | 7 | 0 | . | .
COC(=O)c1cc([N+](=O)[O-])c(-n2cncn2)c([N+](=O)[O-])c1 | . | 1 | 28* | 77* | -8 | 25 | -3 | -4
COc1cccc(N2C(C(C)=O)=NN(c3ccccc3)C2c2ccc(N3CCOCC3)cc2)c1 (stereo not drawn) | 2 | -2 | 0 | 11 | 9 | 45 | . | .
CCOC(=O)CC1C(=O)NCCN1C(=O)c1cc2c(=O)n3ccccc3nc2s1 (stereo not drawn) | 3 | -10 | 98* | . | -17 | 4 | 1 | 3
C=CCNC(=O)CSc1nc(-c2ccccc2)nc2ccc(Cl)cc12 | . | . | . | 10 | . | -23 | . | .
Cc1ccc(NC(=O)c2cccs2)cc1NC(=O)COc1ccccc1 | . | . | . | 4 | . | -20 | . | .
CCOC(=O)C1(CC2CCCCO2)CCN(C2CCSCC2)CC1 (stereo not drawn) | . | -2 | 34* | 1 | -16 | -4 | 10 | 9
CCOC(=O)CC(NC(=O)C(CC)c1ccccc1)c1ccccc1Cl (stereo not drawn) | 13 | -4 | 25* | 6 | -3 | 28 | 17 | 6
O=C(Nc1ccc(OC(F)(F)F)cc1)Nc1cccnc1 | . | 11 | . | 11 | 6 | -15 | . | .
O=C(O)c1cc2c(s1)-c1ccccc1CC2 | 13 | -31 | 21* | 20 | -16 | 3 | 10 | 13
CC(=O)N1CCN(C(=O)Cn2nc3c(C)cc4c(C)cc(C)cc4n3c2=O)CC1 | . | . | . | . | . | 2 | . | .
Nc1nc(N2CCN(C/C=C/c3ccccc3)CC2)nc2ccccc12 | 9 | -22 | 22* | 14 | 11 | -78 | 15 | 3
O=C(Nc1ccc(F)cc1F)c1sccc1SCc1cccc(C(F)(F)F)c1 | 7 | -32 | 48* | . | -22 | 60 | 23* | 17*
CCOc1ccc2nc3sc(C(=O)N4CCCC(C)C4)c(N)c3cc2c1 (stereo not drawn) | . | . | . | 18 | . | -34 | . | .
CCC1=Nc2cc(C(=O)O)ccc2Sc2ccc(Cl)cc21 | 4 | 14 | 69* | 8 | -1 | 39 | 2 | 1
CC(C)NC[C@H](O)COc1cccc2ccccc12 | . | . | . | 10 | . | -11 | . | .
Cc1ccc(C(=O)NC(=S)Nc2ccc(CN3CCCCC3)cc2)c(C)c1 | . | -32 | 24* | 15 | -31 | -36 | 18 | 27*

High-throughput results as filed in PubChem BioAssay.
